Laboratory results taken from ChEMBL document CHEMBL3860085, “Synthesis and evaluation of dihydropyrimidinone-derived selenoesters as multi-targeted directed compounds against Alzheimer's disease” (Bioorg Med Chem, 2016).

Assays:
[1] = Metal chelating activity assessed as compound-Fe2+ complex formation after 10 mins by UV-Vis spectrophotometer; format: physicochemical
How it was run: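 Fe2+ chelation by modified Minotti–Aust method. Compounds 5–100 μM with Fe2+ 120 μM (final), 37°C 10 min, then 1,10-phenanthroline (0.25% w/v) added and A510 read. Methanol serves as control, BHT as reference chelator. % chelation = (A control − A sample)/A control × 100; EC50 derived. Mean ± SEM, n=3 in duplicate.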

[2] = Antioxidant activity assessed as inhibition of Fe2+-induced thiobarbituric acid reactive substance formation in phospholipids extracted from egg yolk by measuring malondialdehyde levels per mg of triglycerides at 100 uM after 1 hr by UV-Vis spectrophotometric method (reference value: 8.17 +/- 0.32 nmol); format: functional
How it was run: (§1)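 Egg-yolk phospholipids (isopropanol/water extract, pellet resuspended; 1 mg/mL triglycerides) incubated with or without fresh FeSO4 100 μM plus compound in 0.05 M potassium phosphate pH 7.5, 37°C 1 h. Acetic acid (pH 3.4) and 0.6% TBA added, 97°C 1 h, n-butanol extraction, A532 against MDA standard. Reported as nmol MDA/mg triglycerides. Mean ± SEM, n=3 in duplicate.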

[3] = target: Acetylcholinesterase (Electrophorus electricus, UniProt O42275); assay: Inhibition of electric eel AChE using acetylthiocholine iodide as substrate preincubated for 15 mins followed by substrate addition measured every 15 secs for 5 to 10 mins by Ellman's method
[4] = Antioxidant activity assessed as inhibition of Fe2+-induced thiobarbituric acid reactive substance formation in phospholipids extracted from egg yolk after 1 hr by UV-Vis spectrophotometric method; format: functional; how it was run: as §1

Sequence of Acetylcholinesterase (O42275 whole entry): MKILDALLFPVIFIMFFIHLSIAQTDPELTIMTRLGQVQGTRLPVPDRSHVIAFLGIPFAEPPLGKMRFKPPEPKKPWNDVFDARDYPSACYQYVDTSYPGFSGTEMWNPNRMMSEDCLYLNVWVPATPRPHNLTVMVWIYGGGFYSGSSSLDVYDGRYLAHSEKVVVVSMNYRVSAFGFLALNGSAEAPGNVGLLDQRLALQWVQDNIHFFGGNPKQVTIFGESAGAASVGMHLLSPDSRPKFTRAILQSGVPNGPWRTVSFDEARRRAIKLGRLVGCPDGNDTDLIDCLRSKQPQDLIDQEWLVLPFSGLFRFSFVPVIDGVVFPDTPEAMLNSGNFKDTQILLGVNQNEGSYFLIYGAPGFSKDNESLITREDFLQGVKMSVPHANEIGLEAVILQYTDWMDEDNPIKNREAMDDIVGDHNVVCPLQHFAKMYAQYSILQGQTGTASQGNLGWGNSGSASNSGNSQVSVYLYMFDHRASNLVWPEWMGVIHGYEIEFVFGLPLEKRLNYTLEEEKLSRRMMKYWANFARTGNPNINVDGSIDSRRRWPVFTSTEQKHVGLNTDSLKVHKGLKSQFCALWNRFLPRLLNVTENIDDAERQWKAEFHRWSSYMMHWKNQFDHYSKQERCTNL

| Structure (SMILES) | EC50 [1] | MDA level [2] | IC50 [3] | Activity [4] |
| --- | --- | --- | --- | --- |
| CCOC(=O)C1=C(C)NC(=O)NC1c1ccccc1 (stereo not given) | 15.8 µM | 3.03 nmol | 9.23 µM |  |
| Cc1cc(C(C)(C)C)c(O)c(C(C)(C)C)c1 [BUTYLATED HYDROXYTOLUENE] | 23.3 µM |  |  |  |
| CCOC(=O)C1=C(C[Se]C(=O)c2ccc(C)cc2)NC(=O)NC1c1ccc(N(C)C)cc1 (stereo not given) | 29.6 µM | 3.96 nmol |  |  |
| CCOC(=O)C1=C(C[Se]C(C)=O)NC(=O)NC1c1ccccc1 (stereo not given) | 41.2 µM | 5.1 nmol | 14.2 µM |  |
| CCOC(=O)C1=C(C[Se]C(=O)c2ccc(C)cc2)NC(=O)NC1c1ccc(O)c(OC)c1 (stereo not given) | 8.1 µM | 0.68 nmol | 13.6 µM | Dose-dependent effect |
| CCOC(=O)C1=C(C[Se]C(=O)c2ccc(C)cc2)NC(=O)NC1c1cccc2ccccc12 (stereo not given) | 35.5 µM | 1.96 nmol |  |  |
| CCOC(=O)C1=C(C[Se]C(=O)c2cccc(C(=O)[Se]CC3=C(C(=O)OCC)C(c4ccccc4)NC(=O)N3)c2)NC(=O)NC1c1ccccc1 (stereo not given) | 29.9 µM | 3.99 nmol | 10.6 µM |  |
| CCOC(=O)C1=C(C[Se]C(=O)c2ccc(C)cc2)NC(=O)NC1c1ccc(C)cc1 (stereo not given) | 21.2 µM | 0.87 nmol |  | Dose-dependent effect |
| Cc1ccc(C(=O)[Se]Cc2ccccc2)cc1 | 22.4 µM | 1.23 nmol | 12.9 µM |  |
| CCOC(=O)C1=C(C[Se]C(=O)c2ccc(C)cc2)NC(=O)NC1c1cccc([N+](=O)[O-])c1 (stereo not given) | 24.5 µM | 1.51 nmol |  |  |
| c1ccc([Se][Se]c2ccccc2)cc1 |  | 2.41 nmol |  |  |
| CCOC(=O)C1=C(C[Se]C(=O)c2ccc(C)cc2)NC(=O)NC1c1ccccc1 (stereo not given) | 10.5 µM | 0.46 nmol | 7.21 µM | Dose-dependent effect |
| CCOC(=O)C1=C(C[Se]C(=O)c2ccc(C)cc2)NC(=O)NC1c1ccc(OC)cc1 (stereo not given) | 22.4 µM | 0.77 nmol |  | Dose-dependent effect |
| O=c1c2ccccc2[se]n1-c1ccccc1 |  | 3.22 nmol |  |  |
| CCOC(=O)C1=C(CSC(=O)c2ccc(C)cc2)NC(=O)NC1c1ccccc1 (stereo not given) | 20.2 µM | 3.14 nmol | 11.7 µM |  |
| CCOC(=O)C1=C(C[Se]C(=O)c2ccc(C)cc2)N(C)C(=O)NC1c1cccc([N+](=O)[O-])c1 (stereo not given) | 32.8 µM | 2.29 nmol |  |  |
